Data as given in article PMC5812400 (ESMO Open, 2018).

Tested on: advanced non-haematological malignancies
Assay: Tumour response
Assay type: in vivo, human
How it was run: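 Response assessed by RECIST 1.1 on contrast CT or MRI of chest, abdomen and pelvis; bone scans allowed for bone metastases. Same modality kept per patient. Baseline scan within 4 weeks before first dose, then cycle 3 day 1 and every two cycles until end of study or discontinuation. ORR = CR+PR; clinical benefit = CR+PR+SD, and CR+PR+SD ≥6 months.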

## CC(C)n1nc(-c2ccc3oc(N)nc3c2)c2c(N)ncnc21 [TAK-228, Sapanisertib]
QD 3 mg (n=11)
  Best overall response: CR: 0 n (%)
  Best overall response: PD: 3 (27) n (%)
  Best overall response: PR: 1 (9) n (%)
  Best overall response: SD (<6 months): 3 (27) n (%)
  Best overall response: SD (≥6 months): 3 (27) n (%)
  Clinical benefit rate CR+PR + SD: 7 (64) n (%)
  Clinical benefit rate CR+PR + SD ≥6 months: 4 (36) n (%)
  Objective response rate (CR+PR): 1 (9) n (%)
QD 4 mg (n=6)
  Best overall response: CR: 0 n (%)
  Best overall response: PD: 3 (50) n (%)
  Best overall response: PR: 1 (17) n (%)
  Best overall response: SD (<6 months): 0 n (%)
  Best overall response: SD (≥6 months): 1 (17) n (%)
  Clinical benefit rate CR+PR + SD: 2 (33) n (%)
  Clinical benefit rate CR+PR + SD ≥6 months: 2 (33) n (%)
  Objective response rate (CR+PR): 1 (17) n (%)
QD Total (n=17)
  Best overall response: CR: 0 n (%)
  Best overall response: PD: 6 (35) n (%)
  Best overall response: PR: 2 (12) n (%)
  Best overall response: SD (<6 months): 3 (18) n (%)
  Best overall response: SD (≥6 months): 4 (24) n (%)
  Clinical benefit rate CR+PR + SD: 9 (53) n (%)
  Clinical benefit rate CR+PR + SD ≥6 months: 6 (35) n (%)
  Objective response rate (CR+PR): 2 (12) n (%)
QD arm
  Objective response rate (ORR): 12%
QD arm (9/17 patients)
  Overall clinical benefit rate (CR+PR + SD): 52.9%
QW 20 mg (n=7)
  Best overall response: CR: 0 n (%)
  Best overall response: PD: 3 (43) n (%)
  Best overall response: PR: 0 n (%)
  Best overall response: SD (<6 months): 3 (43) n (%)
  Best overall response: SD (≥6 months): 0 n (%)
  Clinical benefit rate CR+PR + SD: 3 (43) n (%)
  Clinical benefit rate CR+PR + SD ≥6 months: 0 n (%)
  Objective response rate (CR+PR): 0 n (%)
QW 30 mg (n=13)
  Best overall response: CR: 0 n (%)
  Best overall response: PD: 3 (23) n (%)
  Best overall response: PR: 0 n (%)
  Best overall response: SD (<6 months): 5 (39) n (%)
  Best overall response: SD (≥6 months): 1 (8) n (%)
  Clinical benefit rate CR+PR + SD: 6 (46) n (%)
  Clinical benefit rate CR+PR + SD ≥6 months: 1 (8) n (%)
  Objective response rate (CR+PR): 0 n (%)
QW Total (n=20)
  Best overall response: CR: 0 n (%)
  Best overall response: PD: 6 (30) n (%)
  Best overall response: PR: 0 n (%)
  Best overall response: SD (<6 months): 8 (40) n (%)
  Best overall response: SD (≥6 months): 1 (5) n (%)
  Clinical benefit rate CR+PR + SD: 9 (45) n (%)
  Clinical benefit rate CR+PR + SD ≥6 months: 1 (5) n (%)
  Objective response rate (CR+PR): 0 n (%)
QW arm
  Objective response rate (ORR): 0%
QW arm (9/20 patients)
  Overall clinical benefit rate (CR+PR + SD): 45%
